Shown are actives, neighbours in structure and some others; about 2.5% of the full set was active somewhere.
NadD inh: inhibitors of Staphylococcus aureus NadD. purified NadD enzyme, colorimetric absorbance read-out. inhibition, % at 20 µM. AID 602399. 0.78% of 360,000 active; in the data active = inhibition above about 26%
GRK2 aptamer HTS: human GRK2 inhibition via aptamer displacement; P25098; bead flow cytometry, FAM-aptamer displacement from GRK2; inhibition of aptamer binding, % at 10 µM; 0.59% of 330,000 active; AID 488847;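 active = inhibition of aptamer binding above 40%, roughly 3 SD of noise, on plates passing a quality check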;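 also: median bead fluorescence of bound FAM aptamer so fluorescent compounds give negative values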
Target sequence (P25098 whole entry, looked up): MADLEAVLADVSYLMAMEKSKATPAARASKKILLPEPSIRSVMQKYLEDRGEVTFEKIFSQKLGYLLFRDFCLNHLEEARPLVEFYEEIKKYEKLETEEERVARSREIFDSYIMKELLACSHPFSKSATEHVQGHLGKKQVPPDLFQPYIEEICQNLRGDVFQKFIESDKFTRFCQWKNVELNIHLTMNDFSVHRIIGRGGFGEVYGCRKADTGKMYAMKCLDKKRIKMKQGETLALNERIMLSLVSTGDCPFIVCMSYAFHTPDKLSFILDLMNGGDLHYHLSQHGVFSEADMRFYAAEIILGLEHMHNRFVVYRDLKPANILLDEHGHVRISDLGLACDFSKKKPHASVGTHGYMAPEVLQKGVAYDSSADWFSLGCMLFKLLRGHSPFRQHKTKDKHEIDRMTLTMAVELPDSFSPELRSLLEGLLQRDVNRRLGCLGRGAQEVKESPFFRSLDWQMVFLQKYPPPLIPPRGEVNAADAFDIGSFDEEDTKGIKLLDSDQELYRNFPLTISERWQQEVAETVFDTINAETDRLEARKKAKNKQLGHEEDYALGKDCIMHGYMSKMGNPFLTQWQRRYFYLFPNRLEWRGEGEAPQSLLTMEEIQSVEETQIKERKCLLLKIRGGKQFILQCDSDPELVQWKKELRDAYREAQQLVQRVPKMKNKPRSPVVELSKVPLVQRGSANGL
Beta2AR agonist: human beta-2 adrenergic receptor agonism by FAP. Am2.2-beta2AR cells, FAP receptor internalization, flow cytometry. response, % (no concentration beside the values). 0.43% of 340,000 active;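 active = response above a set limit, near 3 SD of response in nonfluorescent compounds, cut at about 42% in these data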
ABHD5-PLIN5 inh: inhibitors of human ABHD5-perilipin-5 interaction. Q00G26+Q8WTS1. Split G. princeps luciferase complementation, luminescence, 4 h. inhibition, % at 4 µM. 0.78% of 360,000 active;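 active = inhibition above the mean inhibition across every tested compound plus 3 SD, cut at about 22% in these data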;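 also: 0% = DMSO only wells and the 100% control is not disclosed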
SENP1 FRET inh: SENP1 (human) catalytic domain inhibition. inhibition, % at 10 µM. recombinant SENP1 catalytic domain, CyPet-SUMO1-YPet FRET cleavage. Q9P0U3. 0.21% of 360,000 active;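 active = inhibition at least 30% at 10 µM, raw YFP signal under a set limit, fluorescence ratio 0.5 to 1.5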;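 also: 0% = enzyme with DMSO and 100% = no enzyme wells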
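Test system: hSENP1 catalytic domain, recombinant; Amount: 20 pM final SENP1 enzyme; Medium: Tris pH 8 buffer plus EDTA, NaCl, BME, BSA, NP40, catalase; Schedule: 50 min enzyme reaction, room temperature, light-protected; Technique: FRET fluorescence in CFP and YFP emission channels; Controls: no-enzyme wells low, DMSO-plus-enzyme wells high control.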
GRK2 inh confirm: confirmation of human GRK2 inhibitors displacing RNA aptamer | bead-bound GRK2, FAM-aptamer displacement, flow cytometry | aptamer displacement, % at 10 µM | 4% of 2,000 active | AID 504451 | shares compounds with GRK2 aptamer HTS;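 active = aptamer displacement above 40%, near three times the noise of non-fluorescent compounds, on plates passing quality checks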;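 also: negative values mostly reflect intrinsic compound fluorescence rather than true enhancement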
Aptamer quench: quenches fluorescent RNA aptamer, GRK2 hit artifact; shares compounds with GRK2 aptamer HTS; Fluorescent RNA aptamer beads, quenching, flow cytometry; active compounds read high; fluorescence change (kMESF span), kMESF (no concentration beside the values); 110 tested, under 10 active; AID 504521;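 active = compounds whose bead fluorescence drops by more than 37 kMESF across the dose range, marking them as dye quenchers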
Aptamer quench SP: quenches fluorescent RNA aptamer, GRK2 hit artifact. shares compounds with GRK2 aptamer HTS. Carboxyfluorescein RNA aptamer on beads, flow cytometry quenching; active compounds read low. fluorescence response (% of DMSO), % at 10 µM. 2,000 tested, under 10 active;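 active = compounds that quench the bead-bound fluorescent RNA probe, cutting fluorescence to under half of the solvent control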;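 also: counterscreen run without GRK2 so only probe quenching by compound is measured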
* marks the source's active call; other numbers are inactive results; / = no result shown.

SMILES	NadD inh	GRK2 aptamer HTS	Beta2AR agonist	ABHD5-PLIN5 inh	SENP1 FRET inh	others
Cc1cccc(N2C(=O)NC(=O)/C(=C/c3ccc(N4CCOCC4)cc3)C2=O)c1	4	0	3	22*	-9
CCN1/C(=C\C=C\C2=[N+](CC)c3ccccc3C2(C)C)C(C)(C)c2ccccc21	10	70*	-566	46*	64*	GRK2 inh confirm=24;Aptamer quench SP=100
CC(=O)OC[C@]12CCC(C)=C[C@H]1O[C@@H]1[C@H](O)[C@@H](OC(C)=O)[C@@]2(C)[C@]12CO2	1	0	103*	1	1
COC(=O)C1C2CC[C@@H](CC1OC(=O)c1ccccc1)N2 (some centres undefined)	3	1	1	-2	1
O=c1[nH]c(=S)[nH]c(O)c1/C=C1/C=c2ccccc2=N1	18	2	52*	-14	-3
COC(=O)C1=C(c2ccccc2OCc2ccccc2)C[C@@H]2CC[C@H]1N2C(=O)NCCOc1ccccc1	-7	1	6	0	1
Cc1ccc(N2C(=O)NC(=O)/C(=C\c3ccsc3)C2=O)cc1C	/	0	/	/	/
COC(=O)C1=Nc2ccccc2/C1=C\c1c(O)n(-c2ccc(Br)cc2)c(=O)[nH]c1=O	21	5	11	19	-8
COc1ccc(CN2Cc3cc(N4CCOCC4)ccc3-n3nncc3C2)cc1	-5	/	/	-6	3
CN1CCN(C(=O)COc2ccc(S(=O)(=O)N(C)Cc3ccccc3)cc2)CC1	-2	54*	-10	1	1	GRK2 inh confirm=-22;Aptamer quench SP=151
CCOC(=O)c1c(-n2c(C)cc(/C=C3/C(=O)NC(=O)N(CC)C3=O)c2C)sc2c1CCCC2	25	1	8	-10	-30
O=C(O)c1cc[c]([Hg][Cl])cc1	20	0	-2	82*	-3
COc1ccc(CN2C(=O)NC(=O)/C(=C/c3ccc([N+](=O)[O-])s3)C2=O)cc1	45*	4	-77	-10	-1
CN1C2CCC1CC(OC(=O)c1cccc(O)c1)C2 (centres undefined)	0	/	-1	-3	-2
C[C@]12CCC3C(CC[C@H]4C[C@H](O)[C@H](O)C[C@]34C)C1CC[C@@H]2O (some centres undefined)	-1	/	-1	-9	2
COc1cc2c(c(OC)c1OC)-c1ccc(OC)c(=O)cc1C(N)CC2 (centres undefined)	0	/	18	-1	1
O=C(c1ccc(Cl)cc1)C1CCCN(Cc2ccc3nonc3c2)C1 (centres undefined)	-1	2	6	2	8
CCn1nc(-c2cccs2)nc2c(=O)n(C)c(=O)nc1-2	2	/	102*	-11	44*
CN1CCN(c2ccc(C(N)=O)cc2N)CC1	4	43*	0	0	0	GRK2 inh confirm=-2;Aptamer quench SP=102
C=CC[C@@H](C)CC(=O)C(CCCN=[N+]=[N-])SOOc1ccccc1 (some centres undefined)	-2	2	2	-9	0
Cc1c(C)c2ccc(OCC(=O)N3CCN(Cc4ccccc4)CC3)cc2oc1=O	-6	0	-11	3	3
COc1ccc(/C=C2/C(=O)N(Cc3ccco3)C(=O)N(C(C)C)C2=O)cc1	34*	8	3	0	-54
CC(=O)OC(C)(C)/C=C/C(=O)[C@](C)(O)[C@H]1[C@H](O)C[C@@]2(C)[C@@H]3CC=C4[C@H](C[C@H](O)C(=O)C4(C)C)[C@]3(C)C(=O)C[C@]12C	-2	/	68*	11	4
Cc1ccc(N2C(=O)NC(=O)/C(=C\c3cc(C)n(-c4sc5c(c4C#N)CCCC5)c3C)C2=O)cc1	34*	2	33	9	-5
O=C(O)c1cccc2c1NC(C(=O)O)C1CC(Sc3ccccc3[N+](=O)[O-])C(Cl)C21 (centres undefined)	14	60*	-7	9	5	GRK2 inh confirm=41*;Aptamer quench=8.5;Aptamer quench SP=104
SMILES	NadD inh	GRK2 aptamer HTS	Beta2AR agonist	ABHD5-PLIN5 inh	SENP1 FRET inh	others
C/C1=C\[C@@H](C)C/C=C/[C@H]2[C@@H]3O[C@]3(C)[C@@H](C)[C@H]3[C@H](Cc4c[nH]c5ccccc45)NC(=O)[C@]32C(=O)/C=C/C(=O)[C@@H]1O	2	1	72*	70*	-36
CCOC(=O)c1c(-n2c(C)cc(C=C3C(=O)NC(=S)NC3=O)c2C)sc2c1CCCC2	46*	7	13	-15	-23
CC[n+]1c(/C=C/N(C)c2ccccc2)sc2ccc(Cl)cc21	10	92*	0	-1	-73	GRK2 inh confirm=41*;Aptamer quench=26;Aptamer quench SP=108
COc1ccc2c(c1)C1OCCNC1CC2 (centres undefined)	-3	/	/	3	1
CN(c1ccccc1)P(=O)(N1CC1)N1CC1	-10	/	-4	3	1
COCCNC(=O)Cn1cc(/C=C2\C(=O)NC(=O)N(c3ccccc3F)C2=O)c2ccccc21	3	1	14	14	2
Cc1cc(=O)oc2c(C)c(OCC(=O)N3CCN(Cc4ccccc4)CC3)ccc12	-1	0	9	19	-5	GRK2 inh confirm=4;Aptamer quench SP=102
CC(C)(C)C(=O)Nc1ccc(S(=O)(=O)N2CC3CC(C2)c2cccc(=O)n2C3)cc1 (centres undefined)	2	0	-3	1	0
CCOc1ccc(-n2c(-c3cccs3)nc3ccccc3c2=O)cc1	1	2	-14	2	-2
c1ccc2c(c1)CSc1ccccc1C2C1=NCCN1 (centres undefined)	0	4	0	7	1
CC(C)N1C(=O)/C(=C/C=C/c2ccco2)C(=O)N(Cc2ccco2)C1=O	17	16	19	20	-16	GRK2 inh confirm=11;Aptamer quench SP=103
Cc1ccc(/C=C2/C(=O)NC(=O)N(CCc3ccc(F)cc3)C2=O)o1	3	3	37	11	-6
COc1ccc(N2C(=O)NC(=O)/C(=C\c3ccc([N+](=O)[O-])s3)C2=O)cc1	9	14	10	-2	13
Cc1cccc(N=C2c3cc([N+](=O)[O-])ccc3-c3c2cc([N+](=O)[O-])cc3[N+](=O)[O-])c1	18	/	-1	22*	5
CCCCn1c(=O)c(C(=O)Nc2ccccc2C)c(O)c2ccccc21	-6	2	1	5	-3
CN(C)c1ccc(/C=C/C=C/c2sc3ccccc3[n+]2C)cc1	-10	0	17	5	22
